According to ChEMBL document CHEMBL1158568, “In silico directed chemical probing of the adenosine receptor family” (Bioorg Med Chem, 2010):

Legend:
Adenosine receptor A2a [1] = target: T1, Adenosine receptor A2a (Homo sapiens, UniProt P29274); assay: Displacement of [3H]ZM241385 from human adenosine A2A receptor expressed in human HeLa cells at 10 uM after 30 mins by beta scintillation counting; assay type: cell-based
Outline: (§1)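 Membranes from HeLa-A2A cells, 10 lg protein, in 50 mM Tris–HCl, 1 mM EDTA, 10 mM MgCl2, 2 UI/mL adenosine deaminase, pH 7.4; 3 nM [3H]ZM241385, 30 min at 25 °C, duplicates. 50 µM NECA defined non-specific binding. Single 10 µM point or six concentrations 10 nM–100 µM; Ki by Cheng–Prusoff.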

[2] = target: T2, Adenosine receptor A2b (Homo sapiens) (UniProt P29275); assay: Displacement of [3H]DPCPX from human adenosine A2B receptor expressed in HEK293 cells at 10 uM after 30 mins by beta scintillation counting; assay type: cell-based
T2 sequence (whole entry): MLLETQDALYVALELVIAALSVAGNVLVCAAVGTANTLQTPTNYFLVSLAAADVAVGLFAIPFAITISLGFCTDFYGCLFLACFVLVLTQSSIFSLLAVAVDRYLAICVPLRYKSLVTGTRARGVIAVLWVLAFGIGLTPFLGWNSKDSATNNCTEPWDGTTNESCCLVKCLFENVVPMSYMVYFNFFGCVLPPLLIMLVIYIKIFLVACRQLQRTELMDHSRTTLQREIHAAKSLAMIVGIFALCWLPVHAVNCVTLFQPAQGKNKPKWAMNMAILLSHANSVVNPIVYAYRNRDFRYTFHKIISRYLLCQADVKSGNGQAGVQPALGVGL

[3] = target: T3, Adenosine receptor A3 (Homo sapiens) (UniProt P0DMS8); assay: Displacement of [3H]NECA from human adenosine A3 receptor expressed in human HeLa cells at 10 uM after 180 mins by beta scintillation counting; assay type: cell-based
T3 sequence (whole entry): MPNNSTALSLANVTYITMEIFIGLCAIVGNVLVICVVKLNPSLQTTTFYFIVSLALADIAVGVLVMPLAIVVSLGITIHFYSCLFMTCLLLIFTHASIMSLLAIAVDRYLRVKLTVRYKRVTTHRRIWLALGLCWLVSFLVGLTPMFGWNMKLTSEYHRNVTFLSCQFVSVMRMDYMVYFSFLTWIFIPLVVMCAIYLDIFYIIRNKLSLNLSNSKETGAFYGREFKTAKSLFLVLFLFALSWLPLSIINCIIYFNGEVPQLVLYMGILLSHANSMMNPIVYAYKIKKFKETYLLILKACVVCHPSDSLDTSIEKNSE
Outline: (§2)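 HeLa-A3 membranes (90 lg protein) in 50 mM Tris–HCl, 1 mM EDTA, 5 mM MgCl2, 2 UI/mL adenosine deaminase, pH 7.4; 30 nM [3H]NECA, 180 min at 25 °C, triplicates, GF/B filtration. Non-specific with 100 µM (R)-PIA. Tested at 10 µM or six concentrations 10 nM–100 µM; Ki by Cheng–Prusoff.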

[4] = target: T4, Adenosine receptor A1 (Homo sapiens) (UniProt P30542); assay: Displacement of [3H]DPCPX from human adenosine A1 receptor expressed in CHO cells at 10 uM after 60 mins by beta scintillation counting; assay type: cell-based
T4 sequence (whole entry): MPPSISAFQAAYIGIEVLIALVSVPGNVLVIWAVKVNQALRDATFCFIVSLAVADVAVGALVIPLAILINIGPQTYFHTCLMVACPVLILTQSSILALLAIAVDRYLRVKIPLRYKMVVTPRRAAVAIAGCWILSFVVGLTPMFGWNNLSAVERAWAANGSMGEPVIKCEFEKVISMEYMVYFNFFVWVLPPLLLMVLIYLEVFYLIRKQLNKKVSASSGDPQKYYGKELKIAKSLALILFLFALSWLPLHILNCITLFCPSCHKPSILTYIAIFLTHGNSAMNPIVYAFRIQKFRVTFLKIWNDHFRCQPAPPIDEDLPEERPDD
Outline: (§3)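 Membranes of CHO-A1 cells (15 lg protein) in 20 mM Hepes, 100 mM NaCl, 10 mM MgCl2, 2 units/ml adenosine deaminase, pH 7.4, with 2 nM [3H]DPCPX; 60 min at 25 °C, duplicates. Non-specific binding with 10 µM (R)-PIA. Filtration, scintillation counting. Single point at 10 µM or six concentrations 10 nM–100 µM; Ki by Cheng–Prusoff.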

Adenosine receptor A1 [5] = target: T5, Adenosine receptor A1 (Homo sapiens, UniProt P30542); assay: Displacement of [3H]DPCPX from human adenosine A1 receptor expressed in CHO cells after 60 mins by beta scintillation counting; assay type: cell-based; outline: as §3
T5 sequence (P30542 whole entry): T4 sequence (whole entry)

Adenosine receptor A1 [6] = target: T5, Adenosine receptor A1; assay: Antagonist activity at human adenosine A1 receptor expressed in forskolin-stimulated CHO cells assessed as inhibition of […]-induced decrease in cAMP level pre-incubated for 15 mins by enzyme immunoassay; assay type: functional, cell-based
Outline: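 CHO-A1 cells, 20,000/well, grown in EMEM F-12 with 10% FCS; washed, pre-incubated 15 min at 37 °C with 20 µM rolipram plus test compound, then 0.1 µM NECA 15 min and 3 µM forskolin 3 min. Intracellular cAMP read by enzyme immunoassay at 450 nm; pKB from IC50 by Leff–Dougall equation.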

[7] = target: T6, Alpha-2A adrenergic receptor (Homo sapiens) (UniProt P08913); assay: Displacement of [3H]MK912 from human adrenergic alpha2A receptor expressed in CHO cells at 10 uM after 30 mins by beta scintillation counting; assay type: cell-based
T6 sequence (whole entry): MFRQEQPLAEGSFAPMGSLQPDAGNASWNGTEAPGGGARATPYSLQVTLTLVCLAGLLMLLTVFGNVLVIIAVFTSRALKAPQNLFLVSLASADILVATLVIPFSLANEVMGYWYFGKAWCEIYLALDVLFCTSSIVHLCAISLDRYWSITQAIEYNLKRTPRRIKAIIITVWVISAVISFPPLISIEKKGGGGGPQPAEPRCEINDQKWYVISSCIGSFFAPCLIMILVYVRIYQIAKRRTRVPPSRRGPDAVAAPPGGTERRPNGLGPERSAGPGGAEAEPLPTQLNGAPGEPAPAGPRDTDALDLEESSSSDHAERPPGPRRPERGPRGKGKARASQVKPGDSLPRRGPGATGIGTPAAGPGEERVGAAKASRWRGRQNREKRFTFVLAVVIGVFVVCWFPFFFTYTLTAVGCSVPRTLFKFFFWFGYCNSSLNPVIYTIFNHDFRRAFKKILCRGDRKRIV
Outline: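 CHO-a2A membranes (25 lg protein) in 25 mM Na2PO4, pH 7.4, with 0.37 nM [3H]MK-912 and compound at 10 µM; 30 min at 25 °C, duplicates. Non-specific binding with 100 µM norepinephrine; filtration and scintillation counting.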

[8] = target: Histamine H1 receptor (Homo sapiens) (UniProt P35367); assay: Displacement of [3H]pyrilamine from human histamine H1 receptor expressed in CHO cells at 10 uM after 60 mins by beta scintillation counting; assay type: cell-based
Outline: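 CHO-H1 membranes (1 lg protein) in 50 mM Tris–HCl pH 7.4 with 2 nM [3H]pyrilamine and compound at 10 µM; 60 min at 27 °C, duplicates. 10 µM triprolidine for non-specific binding; GF/C filtration, scintillation counting.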

[9] = target: 5-hydroxytryptamine receptor 7 (Homo sapiens) (UniProt P34969); assay: Displacement of [3H]SB269970 from human 5HT7 receptor expressed in HEK293 cells at 10 uM after 60 mins by beta scintillation counting; assay type: cell-based
Outline: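 HEK-293-5-HT7 membranes (5 lg protein) in 50 mM Tris–HCl, 4 mM CaCl2, 1 mM ascorbic acid, 0.1 mM pargyline, pH 7.4; 2 nM [3H]SB269970, compound at 10 µM, 60 min at 37 °C, duplicates. Non-specific defined with 25 µM clozapine.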

Adenosine receptor A2b [10] = target: T7, Adenosine receptor A2b (Homo sapiens, UniProt P29275); assay: Displacement of [3H]DPCPX from human adenosine A2B receptor expressed in HEK293 cells after 30 mins by beta scintillation counting; assay type: cell-based
T7 sequence (P29275 whole entry): T2 sequence (whole entry)

Adenosine receptor A2b [11] = target: T7, Adenosine receptor A2b; assay: Antagonist activity at human adenosine A2B receptor expressed in HEK293 cells assessed as inhibition of […]-induced cAMP accumulation pre-incubated for 15 mins by enzyme immunoassay; assay type: functional, cell-based
Outline: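 HEK-293 A2B cells seeded 10,000/well in EMEM F-12 with 10% FCS; 15 min pre-incubation at 37 °C with 30 µM rolipram and test compound, followed by 10 µM NECA for 15 min. Enzyme-immunoassay readout of intracellular cAMP at 450 nm; pKB by Leff–Dougall equation.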

Adenosine receptor A3 [12] = target: T8, Adenosine receptor A3 (Homo sapiens, UniProt P0DMS8); assay: Displacement of [3H]NECA from human adenosine A3 receptor expressed in human HeLa cells after 180 mins by beta scintillation counting; assay type: cell-based; outline: as §2
T8 sequence (P0DMS8 whole entry): T3 sequence (whole entry)

Adenosine receptor A2a [13] = target: T1, Adenosine receptor A2a; assay: Displacement of [3H]ZM241385 from human adenosine A2A receptor expressed in human HeLa cells after 30 mins by beta scintillation counting; assay type: cell-based; outline: as §1
Adenosine receptor A2a [14] = target: T1, Adenosine receptor A2a; assay: Antagonist activity at human adenosine A2A receptor expressed in CHO cells assessed as inhibition of […]-induced cAMP accumulation pre-incubated for 15 mins by enzyme immunoassay; assay type: functional, cell-based
Outline: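 CHO-A2A cells, 10,000/well, in DMEM F-12 with 10% FCS; pre-incubated 15 min at 37 °C with 30 µM rolipram and test compound, then stimulated with 1 µM NECA for 15 min. cAMP measured by enzyme immunoassay at 450 nm; antagonist pKB derived from IC50 via Leff–Dougall equation.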

Adenosine receptor A3 [15] = target: T8, Adenosine receptor A3; assay: Antagonist activity at human adenosine A3 receptor expressed in forskolin-stimulated CHO cells assessed as inhibition of […]-induced decrease in cAMP level pre-incubated for 15 mins by enzyme immunoassay; assay type: functional, cell-based
Outline: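 Using CHO-A3 cells (20,000/well, DMEM F-12, 10% FCS), test compound plus 30 µM rolipram pre-incubated 15 min at 37 °C; 1 µM NECA added 15 min, then 10 µM forskolin 3 min. cAMP by enzyme immunoassay at 450 nm; pKB by Leff–Dougall equation.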

T1 sequence (P29274 whole entry): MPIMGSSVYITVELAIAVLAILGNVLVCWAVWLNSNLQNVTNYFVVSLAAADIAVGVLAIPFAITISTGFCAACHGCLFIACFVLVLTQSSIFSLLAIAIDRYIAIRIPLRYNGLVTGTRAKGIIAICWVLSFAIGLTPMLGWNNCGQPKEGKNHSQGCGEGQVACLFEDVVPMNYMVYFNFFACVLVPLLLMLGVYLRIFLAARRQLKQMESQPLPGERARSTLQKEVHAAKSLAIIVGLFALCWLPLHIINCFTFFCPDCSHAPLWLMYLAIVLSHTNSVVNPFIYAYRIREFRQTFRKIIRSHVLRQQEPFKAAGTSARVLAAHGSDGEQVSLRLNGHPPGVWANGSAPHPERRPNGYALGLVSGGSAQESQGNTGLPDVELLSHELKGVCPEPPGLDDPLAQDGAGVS
Chain of 5-hydroxytryptamine receptor 7 (Homo sapiens) (P34969 whole entry): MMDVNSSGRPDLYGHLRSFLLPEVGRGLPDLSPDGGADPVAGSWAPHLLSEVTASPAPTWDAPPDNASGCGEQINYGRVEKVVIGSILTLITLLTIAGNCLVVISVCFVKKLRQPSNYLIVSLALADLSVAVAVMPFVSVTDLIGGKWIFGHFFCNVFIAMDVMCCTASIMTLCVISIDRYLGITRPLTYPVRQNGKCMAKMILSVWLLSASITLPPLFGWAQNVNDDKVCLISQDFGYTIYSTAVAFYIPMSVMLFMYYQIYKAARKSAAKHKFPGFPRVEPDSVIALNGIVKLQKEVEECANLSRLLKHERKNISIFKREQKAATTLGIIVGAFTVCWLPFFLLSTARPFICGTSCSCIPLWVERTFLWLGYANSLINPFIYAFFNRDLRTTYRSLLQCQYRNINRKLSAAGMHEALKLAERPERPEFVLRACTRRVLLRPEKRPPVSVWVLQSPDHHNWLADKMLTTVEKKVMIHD
Chain of Histamine H1 receptor (Homo sapiens) (P35367 whole entry): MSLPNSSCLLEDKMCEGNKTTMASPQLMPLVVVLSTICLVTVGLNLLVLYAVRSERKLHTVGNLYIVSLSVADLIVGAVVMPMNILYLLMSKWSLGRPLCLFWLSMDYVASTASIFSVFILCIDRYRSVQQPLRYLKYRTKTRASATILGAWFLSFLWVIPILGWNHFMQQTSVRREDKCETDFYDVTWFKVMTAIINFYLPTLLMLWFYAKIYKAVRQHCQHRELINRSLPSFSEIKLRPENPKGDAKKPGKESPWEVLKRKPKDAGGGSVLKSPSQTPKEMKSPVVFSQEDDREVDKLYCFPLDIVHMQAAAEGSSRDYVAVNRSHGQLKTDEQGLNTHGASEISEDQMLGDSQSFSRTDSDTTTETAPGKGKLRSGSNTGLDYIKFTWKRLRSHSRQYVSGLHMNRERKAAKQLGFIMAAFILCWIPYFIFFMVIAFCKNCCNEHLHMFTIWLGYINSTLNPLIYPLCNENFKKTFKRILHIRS

inhibition (Adenosine receptor A2a [1]) | inhibition [2] | inhibition [3] | inhibition [4] | SMILES | further results
15.2% | 2% | 1.9% | 9.8% | CCO/C=N/c1c(C#N)ncn1Cc1ccccc1 | 
10.9% | 5% | 39% | 87.3% | C=CCOc1cccc(-c2nc(O)c3c4ccccc4c(=O)n(CC)n23)c1 | Ki (Adenosine receptor A1 [5]): 15.8 nM; pKb (Adenosine receptor A1 [6]): 6.8; Activity [7]: 14%; Activity [8]: 42%; Activity [9]: 20%
5% | 3% | 31.8% | 18.8% | COc1ccc(-c2nc(N3CCOCC3)c3ncn(-c4ccc(F)cc4)c3n2)cc1 | 
22.9% | 9.5% | 10.9% | 11.1% | NC(=O)c1nc(-c2ccccc2O)nc2c1ncn2Cc1ccccc1 | 
0.4% | 6.9% | 15.1% | 0.8% | N#Cc1ccc(-c2nc(N3CCCCC3)c3ncn(-c4ccc(F)cc4)c3n2)cc1 | 
8.1% |  |  | 18.8% | OC1=NCC2C(C=NN2Cc2ccccc2)C(c2ccc(Br)cc2)S1 (stereo not given) | 
13.3% |  |  | 8% | CN1N=C(C(=O)Nc2ccc(Cl)cn2)C2COc3ccccc3C21 (stereo not given) | 
15.2% | 55.4% | 26.1% | 26.8% | N=C1c2c(C(N)=O)nc(-c3ccccc3O)n2CN1c1ccc(O)cc1 | Ki (Adenosine receptor A2b [10]): 1580 nM; pKb (Adenosine receptor A2b [11]): 5.7; Activity [7]: 28%; Activity [8]: 17%; Activity [9]: 11%
59.6% |  |  | 51.9% | COc1cn(-c2ccccc2)nc1C(=O)Nc1ccc(C)cn1 | 
68.9% | 19% |  | 38.9% | Cc1ccc(-c2nc(C(=O)Nc3ccccn3)c3n2CCCCC3)cc1 | Ki (Adenosine receptor A3 [12]): 3160 nM; Ki (Adenosine receptor A2a [13]): 2510 nM; pKb (Adenosine receptor A2a [14]): 5.1; Activity [7]: 12%; Activity [8]: 39%; Activity [9]: 18%
4.5% | 0.5% | 23.1% | 25.5% | NC(=O)c1nc(-c2cccc(O)c2)nc2c1ncn2-c1ccccc1 | 
9.8% | 9.9% | 28% | 1.2% | CCO/C(C)=N/c1c(C#N)ncn1Cc1ccccc1 | 
14.3% | 4.3% | 1.9% | 6.8% | Cc1ccc(-n2cnc3c(N4CCSCC4)nc(-c4ccc(C#N)cc4)nc32)cc1 | 
6.1% | 6.8% | 3% | 7.6% | Cc1ccc(-n2cnc3c(N4CCOCC4)nc(-c4ccc(C#N)cc4)nc32)cc1 | 
20% | 2.6% | 71.1% | 37.5% | Cc1ccc(-c2ncc3[nH]c(=O)n(Cc4ccccc4)c3n2)cc1 | Ki (Adenosine receptor A3 [12]): 316 nM; pKb (Adenosine receptor A3 [15]): 6.3; Activity [7]: 18%; Activity [8]: 17%; Activity [9]: 1%
6.7% |  |  | 38.5% | O=C(/N=C1\c2ccccc2CN1c1ncccn1)Nc1ccccc1 | 
63% |  |  | 79% | Cc1cc(NC(=O)C2=C3N=C(c4cccs4)C=C(C(F)(F)F)N3NC2)no1 | 
70.5% |  |  | 60.7% | O=C(Nc1ccco1)c1nc2nc(-c3cccs3)cc(C(F)(F)F)c2s1 | 
